Experiments:
Phosphodiesterase 1 = Phosphodiesterase 1 (Homo sapiens, UniProt P54750+Q01064+Q14123); assay: Inhibition of Calmodulin Sensitive Phosphodiesterase 1 from pig coronary artery; format: tissue-based, Sus scrofa; conditions: target entry is the homologue from another species
Outline: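 Media plus intima of porcine coronary artery homogenized in 20 mM Tris-HCl pH 7.5, 2 mM Mg(OAc)2, 1 mM DTT. The soluble fraction was resolved on DEAE-cellulose and peak I was pooled. Assay used 1 μM cGMP with calcium + calmodulin, 30 °C for 30 min, at 10-20% hydrolysis. Analogues were tested at 1-100 μM with 3% final Me2SO. I50 was taken as the concentration giving 50% inhibition of hydrolysis.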

[1] = target: cGMP-dependent 3',5'-cyclic phosphodiesterase (Homo sapiens, UniProt O00408); assay: Inhibition of Phosphodiesterase 2 from pig coronary artery; format: tissue-based, Sus scrofa; conditions: target entry is the homologue from another species; read-out: I50
Outline: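 Pooled peak II was the enzyme source, taken from DEAE-cellulose fractionation of soluble porcine coronary media plus intima homogenate (20 mM Tris-HCl pH 7.5, 2 mM Mg(OAc)2, 1 mM DTT). Hydrolysis of 1 μM cAMP ran at 30 °C for 30 min, with enzyme dilution set for 10-20% hydrolysis. Analogues were tested at 1-100 μM in 3% final Me2SO. I50 was the concentration giving 50% inhibition.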

Sequence of cGMP-dependent 3',5'-cyclic phosphodiesterase (O00408 whole entry): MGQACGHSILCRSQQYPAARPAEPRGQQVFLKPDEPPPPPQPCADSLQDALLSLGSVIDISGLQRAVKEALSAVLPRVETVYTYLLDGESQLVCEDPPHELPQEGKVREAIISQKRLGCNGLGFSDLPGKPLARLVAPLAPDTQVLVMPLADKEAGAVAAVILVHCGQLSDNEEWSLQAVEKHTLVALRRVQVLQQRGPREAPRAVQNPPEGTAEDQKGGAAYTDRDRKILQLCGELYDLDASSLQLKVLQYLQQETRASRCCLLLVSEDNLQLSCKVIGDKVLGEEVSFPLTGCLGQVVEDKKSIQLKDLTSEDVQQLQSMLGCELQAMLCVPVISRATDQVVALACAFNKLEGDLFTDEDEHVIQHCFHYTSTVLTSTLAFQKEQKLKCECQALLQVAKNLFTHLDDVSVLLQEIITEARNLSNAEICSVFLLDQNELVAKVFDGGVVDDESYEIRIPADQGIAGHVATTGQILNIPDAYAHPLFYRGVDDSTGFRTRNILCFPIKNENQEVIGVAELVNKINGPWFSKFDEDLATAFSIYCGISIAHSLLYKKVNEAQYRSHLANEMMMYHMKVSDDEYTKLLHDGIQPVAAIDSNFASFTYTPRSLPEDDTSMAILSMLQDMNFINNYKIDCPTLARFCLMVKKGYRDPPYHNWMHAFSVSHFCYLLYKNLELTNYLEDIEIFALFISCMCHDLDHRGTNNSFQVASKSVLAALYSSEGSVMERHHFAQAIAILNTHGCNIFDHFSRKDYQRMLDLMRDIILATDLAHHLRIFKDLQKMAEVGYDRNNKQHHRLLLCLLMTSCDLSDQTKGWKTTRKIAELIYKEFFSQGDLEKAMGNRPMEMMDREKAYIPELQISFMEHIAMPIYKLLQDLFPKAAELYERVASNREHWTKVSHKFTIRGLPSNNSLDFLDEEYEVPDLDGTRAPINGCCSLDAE

Structure (SMILES) | I50 (Phosphodiesterase 1) [µM] | IC50 [1] [µM]
CC(C)Cn1c(=O)n(C)c(=O)c2c3nc[nH]c3ccc21 | 8.4 | 18
CC(C)Cn1c(=O)n(C)c(=O)c2nc[nH]c21 [ISOBUTYLMETHYLXANTHINE] | 6.3 | 15
Cc1nc2c([nH]1)c(=O)n(C)c(=O)n2CC(C)C | 1.9 | 68
CC(C)CCn1c(=O)c2nc[nH]c2n(CC(C)C)c1=O | 86 | 17
CC(C)Cn1c(=O)n(C)c(=O)c2c3c(ccc21)ncn3Cc1ccccc1 | 19 | 14
CC(C)Cn1c(=O)n(C)c(=O)c2c3ncn(Cc4ccccc4)c3ccc21 | 20 | 13
CC(C)CCn1c(=O)c2c3nc[nH]c3ccc2n(CC(C)C)c1=O | > 25 | 19
CC(C)Cn1c(=O)n(C)c(=O)c2c1ncn2Cc1ccccc1 | 4.4 | 108
Cc1nc2c(ccc3c2c(=O)n(C)c(=O)n3CC(C)C)[nH]1 | 15 | > 25
CC(C)CCn1c(=O)c2cc3nc[nH]c3cc2n(CC(C)C)c1=O | > 25 | 20
CC(C)Cn1c(=O)n(C)c(=O)c2c3nc(C(C)(C)C)[nH]c3ccc21 | > 50 | 44
CC(C)Cn1c(=O)n(C)c(=O)c2cc3[nH]cnc3cc21 | 40 | 89
CC(C)Cn1c(=O)n(C)c(=O)c2cc3[nH]c(C(C)(C)C)nc3cc21 | 41 | > 50
COCc1nc2cc3c(=O)n(C)c(=O)n(CC(C)C)c3cc2[nH]1 | 36 | > 50
CC(C)Cn1c(=O)n(C)c(=O)c2[nH]c(C(C)(C)C)nc21 | 1.8 | 58
Cc1nc2cc3c(cc2[nH]1)c(=O)n(C)c(=O)n3CC(C)C | 36 | > 50
COCc1nc2c(ccc3c2c(=O)n(C)c(=O)n3CC(C)C)[nH]1 | 54 | 66
CC(C)Cn1c(=O)n(C)c(=O)c2cc3ncn(Cc4ccccc4)c3cc21 | 4.9 | 27
COCc1nc2c([nH]1)c(=O)n(C)c(=O)n2CC(C)C | 5.2 | 212
CC(C)Cn1c(=O)n(C)c(=O)c2cc3c(cc21)ncn3Cc1ccccc1 | 1.2 | 14

Source: ChEMBL document CHEMBL1123546, “Inhibition of cyclic nucleotide phosphodiesterases from pig coronary artery by benzo-separated analogues of 3-isobutyl-1-methylxanthine” (J Med Chem, 1986)
